What was measured:
B16 [1] = assay: Boron incorporation into B-16 […] tumor cell after 24 hours; assay type: functional
Method in brief: (§1)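 Cells grown to confluence in 150-mm dishes (about 5.0 × 10⁶ cells/dish), then exposed to carrier (1.5 ppm carborane or 200 ppm BPA-HCl) in Eagle-MEM with 10% FCS at 37 °C. Cells were washed thrice in Ca-Mg-free PBS, scraped, digested in HClO₄–H₂O₂ for 1 h at 75 °C, and filtered. Boron was measured by ICP-AES, untreated-dish boron subtracted, and reported as μg/10⁶ cells; two replicates, SD.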

B16 [2] = assay: Boron incorporation into B-16 […] tumor cell after 2 hours; assay type: functional; method in brief: as §1
TIG-1-20 [3] = assay: Boron incorporation into TIG-1-20 human fetal lung normal cell line after 2 hours; assay type: functional; method in brief: as §1
TIG-1-20 [4] = assay: Boron incorporation into TIG-1-20 human fetal lung normal cell line after 24 hours; assay type: functional; method in brief: as §1
IMR-32 = assay: (§2) Inhibition of growth of IMR 32 human tumor cell line; assay type: functional, cell-based
Method in brief: (§3)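 1 × 10⁶ cells per 60-mm dish in Eagle-MEM plus 10% FCS, treated with 1, 2.5, 5, 10, 25, 50 or 100 ppm compound (DMSO vehicle) for 3 days at 37 °C in CO₂. Cells were washed with PBS, trypsinized and counted; the count is a percentage of untreated control, and IC50 is the concentration giving 50% of control cell number.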

Tumor cell line = assay: as §2; assay type: functional, cell-based; method in brief: as §3

Row | SMILES | Boron incorporation (B16 [1]) [ug/10e6] | Boron incorporation (B16 [2]) | Boron incorporation (TIG-1-20 [3]) [ug/10e6] | Boron incorporation (TIG-1-20 [4]) [ug/10e6] | IC50 (IMR-32) [ppm g dm**-3] | IC50 (Tumor cell line) [M mol/dm 3]
1 | NC(Cc1ccc(B(O)O)cc1)C(=O)O (stereo not given) | 0.28 | 0.22 ug/10e6 | 0.17 | 0.26 |  | 
2 | CC1CN1CC(O)CC1CC1 (stereo not given) | 0.26 | 0.25 µg | 0.14 | 0.11 | 8.2e-6 | 0.0000319
